Screening data (PubChem BioAssay)
Autophagy HCS: alters autophagy in cells; MEF GFP-LC3 puncta imaging; test concentration mostly 10 µM; calls only at 10 µM (by protocol); 0.98% of 190,000 active; AID 463193;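 active = percentage of spot-positive cells more than 3 SD above its plate mean, without a fluorescence outlier flag or 80% toxicity; inconclusive = no clear call, values can overlap the other calls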;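 note: spot-positive cell cutoff set from DMSO-treated cells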
HKDC1 inhibitor: inhibitors of human hexokinase HKDC1; recombinant HKDC1, G6PDH/diaphorase resazurin coupled fluorescence; inhibition, % at 20 µM; 0.16% of 340,000 active; AID 493160;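 active = inhibition above about 35% when tested at 20 µM, limit read from the data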;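 note: plate controls were DMSO wells with enzyme for no effect and DMSO wells lacking enzyme for full effect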
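Test system: recombinant HKDC1 (HK5) hexokinase enzyme, produced in-house / Doses: 20 µM test compound, 1% DMSO / Timing: 90 min, room temperature / Detection: G6PDH/diaphorase-coupled fluorescence, 1 mM NADP, 100 µM resazurin, 525/613 nm / Control set: DMSO wells with and without enzyme mix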
Tb hexokinase: T. brucei hexokinase 1 inhibition; recombinant TbHK1, G6PDH-coupled NADH A340; 0.11% of 220,000 active; inhibition, % at 10 µM;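 active = inhibition of 50% or more in the single-dose primary screen; inactive = inhibition below 50%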
HSV replic up: HSV replication enhancement | HSV replication augmentation in cells, fold increase | maximum fold increase | 0.005% of 220,000 active; in the data active = maximum fold increase above about 1.5; inconclusive = no clear call, values can overlap the other calls; tested in PC3 cells
Dynein cargo inh: blocks dynein driven cargo transport along microtubules | 3617.4 mouse cells, GR-EGFP nuclear translocation imaging; test concentration mostly 20 µM; stimulated with dexamethasone, 1 µM; hits give low values | z-score, hits read low | 0.47% of 220,000 active;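 active = plate z-score of nuclear minus cytoplasmic receptor signal below a set negative limit, without overly bright fluorescence or cell loss, cut at about -3.5 in these data, passing the limit was not always enough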;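 note: z-score of nuclear minus cytoplasmic ring GR-EGFP intensity difference per well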
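Schedule: 48 h induction, then 1 h compound, then 30 min agonist, 37 °C. Buffer or medium: tetracycline-free induction medium containing charcoal-stripped FBS. Reagent: 1.0 µM final dexamethasone stimulus. Evaluation: nuclear versus cytoplasmic GR-EGFP signal, averaged per well. Signal: high-content fluorescence imaging after fixation.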
PERK inh: human PERK inhibition, primary cell-based screen; Q9NZJ5; CHO PERK-DD fusion, SEAP luminescence translation reporter; inhibition, % at 5.6 µM; 0.17% of 220,000 active;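 active = inhibition above the mean inhibition of all tested compounds plus 3 SD, set separately per screening campaign, cut at about 2.9% in these data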;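 note: PERK kinase domain activated by AP20187 dimerizer at 100 nM; 0% = DMSO with dimerizer and 100% = rapamycin at 8.4 µM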
Target sequence (Q9NZJ5 whole entry, looked up, the tested form may be a part): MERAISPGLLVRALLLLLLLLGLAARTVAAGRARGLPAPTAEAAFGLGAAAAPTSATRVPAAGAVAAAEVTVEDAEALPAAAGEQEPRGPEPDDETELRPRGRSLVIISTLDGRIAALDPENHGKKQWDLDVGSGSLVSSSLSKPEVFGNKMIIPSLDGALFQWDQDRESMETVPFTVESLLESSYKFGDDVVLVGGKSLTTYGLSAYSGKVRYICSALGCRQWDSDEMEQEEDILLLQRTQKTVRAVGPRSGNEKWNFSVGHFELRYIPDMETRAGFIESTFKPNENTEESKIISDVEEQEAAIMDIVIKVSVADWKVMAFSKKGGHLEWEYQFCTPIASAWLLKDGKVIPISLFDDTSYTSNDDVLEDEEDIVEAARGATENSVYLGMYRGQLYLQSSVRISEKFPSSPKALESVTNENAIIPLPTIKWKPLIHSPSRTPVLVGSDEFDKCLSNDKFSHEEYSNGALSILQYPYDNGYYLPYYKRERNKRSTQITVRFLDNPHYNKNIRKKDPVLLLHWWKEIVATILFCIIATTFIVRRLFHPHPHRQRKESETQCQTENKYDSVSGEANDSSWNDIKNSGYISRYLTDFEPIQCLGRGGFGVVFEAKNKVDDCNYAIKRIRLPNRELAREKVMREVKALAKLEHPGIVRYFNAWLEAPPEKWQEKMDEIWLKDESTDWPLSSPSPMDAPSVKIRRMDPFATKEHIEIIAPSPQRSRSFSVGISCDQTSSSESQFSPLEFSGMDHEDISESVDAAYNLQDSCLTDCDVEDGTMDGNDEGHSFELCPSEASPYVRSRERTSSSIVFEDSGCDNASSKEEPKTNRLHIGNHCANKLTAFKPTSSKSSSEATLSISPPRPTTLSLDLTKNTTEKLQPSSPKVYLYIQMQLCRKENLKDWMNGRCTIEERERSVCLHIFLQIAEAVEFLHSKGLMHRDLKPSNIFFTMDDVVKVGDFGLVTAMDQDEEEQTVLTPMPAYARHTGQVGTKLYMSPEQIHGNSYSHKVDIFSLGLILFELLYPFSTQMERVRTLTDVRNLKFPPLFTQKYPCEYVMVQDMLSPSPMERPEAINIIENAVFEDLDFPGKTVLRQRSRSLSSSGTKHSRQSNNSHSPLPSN
* hit, by the source's call; i = inactive; ? = inconclusive; . = not tested or not shown; + = active, no number. Sampled rows, rich in hits. Any-hit rate of the full collection: about 1.2%.

SMILES | Autophagy HCS | HKDC1 inhibitor | Tb hexokinase | HSV replic up | Dynein cargo inh | PERK inh
O=C(CSc1nc2ccccc2c(=O)n1CCCN1CCOCC1)c1c[nH]c2ccccc12 | + | -5 | -10 | i | 0.92 | -1
O=C1c2cccnc2-c2ncccc21 | i | -3 | 1 | i | -0.04 | 1
NS(=O)(=O)c1ccc(-c2ccc(/C=N/Nc3ccc(C(=O)O)cc3)o2)cc1 | . | 2 | -25 | i | -0.026 | 3.0*
CCC(CC)c1nc(NCCC(=O)O)c2ccccc2n1 | i | 16 | 6 | i | 3.7 | 3.1*
COc1cc(CNCc2ccc(C)cc2)cc(OC)c1OC | . | -2 | . | . | . | .
COc1ccc(NC(=S)N(CCCN2CCCC2)Cc2cccn2Cc2ccc(Cl)cc2)cc1Cl | + | -2 | 11 | i | 0.54 | 0
CSc1ncccc1C(=O)N1CCCC(N2CCN(c3ccccc3F)CC2)C1 (configuration not stated) | . | -6 | . | . | . | .
CC(=O)c1cccc(NC(=O)c2ccccc2N(Cc2ccccc2)S(C)(=O)=O)c1 | . | -6 | . | . | . | .
COc1cc2c(cc1OC)C(C)=NC1(CCCCC1)C2 | . | -5 | -21 | i | -0.79 | 1
Cc1ccc(S(=O)(=O)Nc2ccc(F)cc2)cc1C(=O)N1CCOCC1 | . | -1 | . | . | . | .
Cc1ccc2cc(CN(CCN3CCOCC3)Cc3nnnn3Cc3ccco3)c(=O)[nH]c2c1C | + | -4 | -8 | i | 2.8 | 0
O=C1CCCC2=C1CC(C(=O)OCc1ccccc1)C(=O)N2Cc1ccccc1 (configuration not stated) | . | 1 | . | . | . | .
COc1ccc(-c2oc3ncnc(NCCN4CCOCC4)c3c2-c2ccc(OC)cc2)cc1 | + | 6 | -23 | i | 0.83 | 1
COc1ccc(C(=O)Oc2ccc(C(=S)N3CCOCC3)cc2)cc1 | + | 6 | 0 | i | 2.5 | 0
O=C1/C(=C/c2ccc(O)cc2)COc2ccccc21 | . | 17 | . | . | . | .
COc1ccnc2c1c(=O)n(Cc1ccc(Cl)cc1Cl)c(=O)n2C | . | -4 | . | . | . | .
COc1cc(C(=O)NCCN2CCCC2)cc(OC)c1OC | + | -7 | 2 | i | -0.063 | 1
Nc1cc(=O)[nH]c(N2CCN(c3ccccc3)CC2)n1 | + | -3 | 0 | i | 1.5 | 0
CSc1nccc(-c2nn(-c3ccc(C)cc3)ccc2=O)n1 | i | -6 | -25 | i | 0.81 | 0
Cc1ccccc1CO/N=C/c1[nH]ncc1Br | . | -1 | -6 | i | -0.19 | 3.5*
CS(=O)(=O)c1ccc(Cl)c(NC(=O)CCN2C(=O)C3CC=CCC3C2=O)c1 (configuration not stated) | . | -4 | . | . | . | .
Cc1cc(-c2cc(N)n(-c3ccccc3)n2)c(C)n1C1CCCC1 | + | 12 | 3 | i | 3.3 | -1
CCc1ccccc1NC(=O)C(CC)Sc1nc2cc3c(cc2c(=O)n1Cc1ccco1)OCO3 (configuration not stated) | i | -4 | 9 | i | -0.14 | 0
Cc1ccc(NC(=S)N(CCCN2CCCC2)Cc2cccn2Cc2ccc(Cl)cc2)cc1Cl | + | -1 | 7 | . | 0.62 | 1
CCC(C)C(NC(=O)c1ccccc1)C(=O)Nc1ccc(S(=O)(=O)Nc2cc(C)nc(C)n2)cc1 (configuration not stated) | . | -2 | . | . | . | .
SMILES | Autophagy HCS | HKDC1 inhibitor | Tb hexokinase | HSV replic up | Dynein cargo inh | PERK inh
O=c1[nH]c(/C=C2\C=Nc3ccccc32)c(O)n1Cc1ccccc1F | + | 1 | -3 | i | -1.3 | 0
CCCN1C/C(=C/c2cccc([N+](=O)[O-])c2)C(=O)/C(=C/c2cccc([N+](=O)[O-])c2)C1 | + | 17 | -7 | i | -6.3* | -2
C(=Cc1cccnc1)c1ccncc1 | . | -7 | . | . | . | .
CN(C)C(=O)C(CCN1CCC(O)(c2ccc(Cl)cc2)CC1)(c1ccccc1)c1ccccc1 | + | -2 | 1 | i | -0.19 | -2
OCCC1CN(Cc2nc3ccc(F)cc3[nH]2)CCN1C1CCCC1 (configuration not stated) | . | -5 | 2 | i | 0.35 | -1
Cc1ccc(S(=O)(=O)Nc2cccc3cccnc23)cc1 | + | 5 | 9 | i | 0.47 | -1
O=C(O)c1cccnc1Sc1ccc(Cl)cc1 | + | -3 | 0 | i | 0.15 | 0
Cc1ccccc1NC(=O)NCCCN1CCCC1 | i | -11 | -3 | i | -0.48 | 3.5*
O=C(NNc1ncc(C(F)(F)F)cc1Cl)c1c(Cl)cccc1Cl | + | -2 | 8 | i | 3.5 | 0
CN(CC(=O)Nc1ccc(F)c(F)c1F)C(=O)C1CCC1 | . | -6 | . | . | . | .
CN(Cc1cn(-c2ccccc2)nc1-c1ccc2c(c1)OCO2)Cc1nccn1C | + | -4 | 2 | i | -0.31 | -1
O=S(=O)(c1cnc(Cl)c(Cl)c1)N1CCCc2ccccc21 | i | 1 | 1 | i | -1.6 | 0
O=C1NC(c2ccncc2)C(C(=O)c2cccs2)C(O)(C(F)(F)F)N1 (configuration not stated) | i | -8 | -2 | i | 0.6 | 3.0*
OCCNc1nc(-c2ccccc2)c2cc(Cl)ccc2n1 | + | -1 | -8 | i | -0.36 | 0
CCN(CC)c1ccc(/C=N/NC(=O)c2cccc(S(=O)(=O)Nc3ccccc3OC)c2)cc1 | i | -11 | -9 | i | -0.46 | 0
COc1ccc(CN2CCN(C(=O)c3c(-c4ccccc4)noc3C)CC2)cc1F | . | -5 | . | . | . | .
O=C(/C=C/Nc1ccc([N+](=O)[O-])cc1)c1ccc(Br)cc1 | + | -5 | -15 | i | -0.19 | 0
O=C(O)c1ccc(-c2ccc(/C=N/Nc3ccc([N+](=O)[O-])cc3)o2)cc1 | . | 3 | -19 | ? | 0.76 | 0
FC(F)(F)c1cccc(NC(=S)N(CCCN2CCCC2)Cc2cccn2Cc2ccc(Cl)cc2)c1 | + | -3 | 49 | i | 0.21 | 0
Cc1cccc(N/C(=N/S(=O)(=O)c2ccccc2)c2ccccc2)n1 | . | -1 | . | . | . | .
CCOc1ccc(NC(=S)NNc2ccnc3cc(Cl)ccc23)cc1 | i | -7 | -5 | i | 1.2 | 0
CCN1CCN(c2cc(N3CCN(C(=O)c4ccco4)CC3)c3c4c(onc24)-c2ccccc2C3=O)CC1 | . | 18 | . | . | . | .
COc1ccccc1NC(=O)CSc1nnc(-c2ccc(NC(C)=O)cc2)n1C | + | -3 | 1 | i | -0.51 | 0
Cc1cnc(NC(=O)CCCc2nc3ccccc3s2)s1 | + | -1 | -5 | i | -0.42 | 0
O=C(Nc1ccccc1)c1nn(-c2ccccc2)c(=O)cc1C(F)(F)F | + | 3 | -1 | i | -0.32 | 1
